The target in assay [1] is T1, Adrenergic receptor alpha-2 (Rattus norvegicus, UniProt P22086+P19328+P22909).
T1 sequence (P22086 whole entry): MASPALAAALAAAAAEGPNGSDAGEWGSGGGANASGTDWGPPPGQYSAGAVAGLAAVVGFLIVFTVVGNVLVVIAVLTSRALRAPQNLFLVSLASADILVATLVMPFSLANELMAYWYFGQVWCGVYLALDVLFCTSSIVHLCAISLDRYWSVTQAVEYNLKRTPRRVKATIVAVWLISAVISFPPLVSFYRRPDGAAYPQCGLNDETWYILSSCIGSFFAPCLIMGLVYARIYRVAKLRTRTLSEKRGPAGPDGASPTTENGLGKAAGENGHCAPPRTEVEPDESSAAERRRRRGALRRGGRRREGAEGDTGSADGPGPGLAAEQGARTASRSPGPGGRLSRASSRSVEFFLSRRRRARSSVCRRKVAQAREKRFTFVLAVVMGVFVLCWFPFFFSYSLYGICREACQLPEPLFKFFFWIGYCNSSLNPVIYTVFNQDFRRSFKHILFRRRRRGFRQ
T1 sequence (P19328 whole entry): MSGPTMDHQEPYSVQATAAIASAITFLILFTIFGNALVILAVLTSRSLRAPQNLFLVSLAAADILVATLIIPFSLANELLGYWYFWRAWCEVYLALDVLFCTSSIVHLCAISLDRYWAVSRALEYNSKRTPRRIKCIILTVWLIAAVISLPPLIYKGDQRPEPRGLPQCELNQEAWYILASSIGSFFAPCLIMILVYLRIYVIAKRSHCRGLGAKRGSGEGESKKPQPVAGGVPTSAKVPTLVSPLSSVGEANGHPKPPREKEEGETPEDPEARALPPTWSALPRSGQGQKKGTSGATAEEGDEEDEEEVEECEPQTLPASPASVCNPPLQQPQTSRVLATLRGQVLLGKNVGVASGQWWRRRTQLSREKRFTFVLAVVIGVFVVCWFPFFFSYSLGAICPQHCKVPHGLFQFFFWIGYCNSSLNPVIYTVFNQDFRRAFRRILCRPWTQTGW
T1 sequence (P22909 whole entry): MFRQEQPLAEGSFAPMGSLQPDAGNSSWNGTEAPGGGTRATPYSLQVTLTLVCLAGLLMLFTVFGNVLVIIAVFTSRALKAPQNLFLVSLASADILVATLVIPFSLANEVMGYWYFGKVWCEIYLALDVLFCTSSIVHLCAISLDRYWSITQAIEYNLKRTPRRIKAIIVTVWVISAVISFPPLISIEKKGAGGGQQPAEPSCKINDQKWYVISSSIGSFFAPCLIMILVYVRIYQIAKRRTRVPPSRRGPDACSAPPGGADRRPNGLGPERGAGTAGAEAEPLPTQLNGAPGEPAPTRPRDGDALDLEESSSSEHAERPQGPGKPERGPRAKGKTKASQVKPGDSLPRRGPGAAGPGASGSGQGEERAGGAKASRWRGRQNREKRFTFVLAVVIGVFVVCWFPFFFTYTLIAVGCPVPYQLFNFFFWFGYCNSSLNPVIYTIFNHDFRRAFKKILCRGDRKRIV
Nature of the assay: Binding affinity to alpha-2 adrenergic receptor determined by measurement of [3H]yohimbine displacement from rat cortical membrane.

The target in assay [2] is T2, Adrenergic receptor alpha-1 (Rattus norvegicus, UniProt P15823+P23944+P43140).
T2 sequence (P15823 whole entry): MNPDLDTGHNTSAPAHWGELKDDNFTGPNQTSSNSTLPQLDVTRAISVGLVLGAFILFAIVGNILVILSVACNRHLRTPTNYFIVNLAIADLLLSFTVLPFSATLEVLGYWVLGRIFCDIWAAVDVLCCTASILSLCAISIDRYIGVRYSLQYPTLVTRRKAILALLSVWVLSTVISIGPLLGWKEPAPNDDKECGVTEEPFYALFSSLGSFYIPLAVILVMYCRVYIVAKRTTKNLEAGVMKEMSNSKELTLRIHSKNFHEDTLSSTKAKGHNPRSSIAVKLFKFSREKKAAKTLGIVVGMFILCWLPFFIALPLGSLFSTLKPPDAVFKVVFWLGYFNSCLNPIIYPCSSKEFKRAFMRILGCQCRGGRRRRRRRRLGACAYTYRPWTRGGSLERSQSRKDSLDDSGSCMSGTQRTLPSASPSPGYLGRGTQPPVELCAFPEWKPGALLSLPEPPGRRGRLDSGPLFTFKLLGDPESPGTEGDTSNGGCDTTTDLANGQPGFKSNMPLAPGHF
T2 sequence (P23944 whole entry): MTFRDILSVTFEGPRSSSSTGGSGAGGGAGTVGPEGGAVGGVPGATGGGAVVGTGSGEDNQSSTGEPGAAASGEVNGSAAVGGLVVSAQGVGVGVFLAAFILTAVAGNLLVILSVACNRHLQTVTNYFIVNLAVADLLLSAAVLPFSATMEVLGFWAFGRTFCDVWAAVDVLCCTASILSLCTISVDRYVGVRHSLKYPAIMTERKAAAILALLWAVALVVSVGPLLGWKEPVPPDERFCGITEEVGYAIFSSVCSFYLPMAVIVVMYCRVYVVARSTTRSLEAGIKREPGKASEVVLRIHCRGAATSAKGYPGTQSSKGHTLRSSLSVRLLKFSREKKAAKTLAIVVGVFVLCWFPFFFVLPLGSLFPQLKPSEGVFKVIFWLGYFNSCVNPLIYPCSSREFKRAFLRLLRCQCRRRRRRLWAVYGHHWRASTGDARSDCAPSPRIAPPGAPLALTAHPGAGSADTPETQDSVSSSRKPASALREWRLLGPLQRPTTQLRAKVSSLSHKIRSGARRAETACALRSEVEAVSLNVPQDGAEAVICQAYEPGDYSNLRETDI
T2 sequence (P43140 whole entry): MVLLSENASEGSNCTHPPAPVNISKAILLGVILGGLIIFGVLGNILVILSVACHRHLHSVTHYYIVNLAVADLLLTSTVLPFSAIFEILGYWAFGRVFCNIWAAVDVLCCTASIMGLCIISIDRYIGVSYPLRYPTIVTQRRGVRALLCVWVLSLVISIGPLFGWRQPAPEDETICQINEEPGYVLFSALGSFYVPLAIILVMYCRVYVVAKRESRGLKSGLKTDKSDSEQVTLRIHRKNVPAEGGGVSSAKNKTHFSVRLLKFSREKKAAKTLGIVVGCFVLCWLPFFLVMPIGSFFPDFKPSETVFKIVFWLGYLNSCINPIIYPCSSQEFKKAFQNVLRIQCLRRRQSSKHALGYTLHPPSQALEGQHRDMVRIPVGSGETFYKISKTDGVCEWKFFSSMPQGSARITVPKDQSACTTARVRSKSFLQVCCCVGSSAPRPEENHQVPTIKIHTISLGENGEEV
Description: Binding affinity to alpha-1 adrenergic receptor determined by measurement of [3H]prazosin displacement from rat cortical membrane. The method, boiled down:
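Male Sprague-Dawley rat (150-200 g) cerebral cortex membranes, washed in 50 mM Tris-HCl/0.5 mM EDTA pH 7.4. 250 µg membrane protein incubated with 0.5 nM [3H]prazosin for 30 min at 25 °C in a 0.5 mL volume. Nonspecific binding defined by 10 µM phentolamine. IC50 estimated graphically; Ki calculated by Cheng-Prusoff.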

Structures are written as SMILES.

With `CC(C)CS(=O)(=O)N(C)[C@@H]1CCN2CCc3ccccc3[C@@H]2C1`, the “Log Ki” value in assay [1] was -8.04; in assay [2], -5.7.

`CS(=O)(=O)N1CC[C@H]2C[C@H]3c4ccccc4CCN3C[C@H]2C1`: the “Log Ki” value in assay [1] was -6.4; in assay [2], -5.2.

Consider `COc1ccc2c(c1)CCN1C[C@H]3CCCN(S(N)(=O)=O)[C@H]3C[C@@H]21`, for which the “Log Ki” value in assay [1] is reported as -8.43; in assay [2], -4.92.

In the case of `C=CS(=O)(=O)N1CCC[C@@H]2CN3CCc4cc(OC)ccc4[C@@H]3C[C@@H]21`, the “Log Ki” value is -8.82 in assay [1] and -5.33 in assay [2].

On to `CS(=O)(=O)N1CCC[C@@H]2CN3CCc4cc5c(cc4[C@@H]3C[C@H]21)OCO5`, for which the “Log Ki” value in assay [1] is -9.19; in assay [2] it was -5.32.

`COc1cc2c(cc1Br)[C@@H]1C[C@@H]3[C@H](CCCN3S(C)(=O)=O)CN1CC2`: the figures for the “Log Ki” value in assay [1] and in assay [2] were -8.3 and -5.25, respectively.

In the case of `O=S(=O)(c1ccc(F)cc1)N1CCC[C@@H]2CN3CCc4ccccc4[C@@H]3C[C@@H]21`, the results for the “Log Ki” value in assay [1] and in assay [2] were -8.69 and -5.38, respectively.

For `COc1ccc2c(c1)CCN1C[C@@H]3CCCN(S(C)(=O)=O)[C@@H]3C[C@@H]21`, the “Log Ki” value in assay [1] is -6.88; in assay [2], -4.85.

`COc1ccc2c(c1OC)CCN1C[C@H]3CCCN(S(C)(=O)=O)[C@H]3C[C@@H]21`: the “Log Ki” value is -7.94 in assay [1] and -4.42 in assay [2].

Take `Cc1ccc2c(c1)CCN1C[C@H]3CCCN(S(C)(=O)=O)[C@H]3C[C@@H]21`: the “Log Ki” value was -9.15 in assay [1] and -4.89 in assay [2].

In the case of `CS(=O)(=O)N1CCC[C@@H]2CN(CCc3ccccc3)CC[C@@H]21`, the figures for the “Log Ki” value in assay [1] and in assay [2] were -6.12 and -5.51, respectively.

For `COc1ccc2c(c1)CCN1C[C@H]3CCCN(S(=O)(=O)NC(C)(C)C)[C@H]3C[C@@H]21`, the “Log Ki” value is -7.78 in assay [1] and -5.26 in assay [2].

In the case of `COc1ccc2c(c1)CCN1C[C@H]3CCCN(S(=O)(=O)c4cccs4)[C@@H]3C[C@@H]21`, the “Log Ki” value in assay [1] was -8.83; in assay [2], -5.01.

As for `O=S(=O)(c1ccc(Cl)cc1)N1CCC[C@@H]2CN3CCc4ccccc4[C@@H]3C[C@@H]21`, the “Log Ki” value in assay [1] was -8.3; in assay [2], -5.19.

With `CS(=O)(=O)N1CCC[C@H]2CN3CCc4ccccc4[C@@H]3C[C@H]21`, the “Log Ki” value in assay [1] is given as -5.96; in assay [2] it was -5.58.

In the case of `CS(=O)(=O)N1CCC[C@H]2[C@H]3c4cc5c(cc4CCN3CC[C@@H]21)OCO5`, the entries for the “Log Ki” value in assay [1] and in assay [2] were -6.4 and -5.06, respectively.

Turning to `COc1ccc2c(c1Br)CCN1C[C@H]3CCCN(S(C)(=O)=O)[C@@H]3C[C@@H]21`, the “Log Ki” value in assay [1] is -8.3; in assay [2] it was -5.35.

In the case of `COc1cc2c(cc1OC)[C@@H]1C[C@H]3[C@H](CCCN3S(C)(=O)=O)CN1C(C)C2` (some centres undefined), the “Log Ki” value in assay [1] is on record as -7.08; in assay [2], -4.93.

With `CS(=O)(=O)N1CCC[C@H]2CN3CCc4c([nH]c5ccccc45)[C@@H]3C[C@H]21`, the figures for the “Log Ki” value in assay [1] and in assay [2] were -6.26 and -5.15, respectively.

In the case of `CS(=O)(=O)N1CCC[C@@H]2CN3CCc4cc(O)ccc4[C@@H]3C[C@@H]21`, the “Log Ki” value is -8.2 in assay [1] and -5.27 in assay [2].

For `CS(=O)(=O)N1CCC[C@H]2CN3CCc4ccccc4[C@@H]3C[C@@H]21`, the “Log Ki” value is reported as -7.25 in assay [1] and -5.65 in assay [2].

As for `CN(C)S(=O)(=O)N1CCC[C@@H]2CN3CCc4ccccc4[C@@H]3C[C@@H]21`, the “Log Ki” value in assay [1] is on record as -8.74; in assay [2] it was -6.03.

These data come from ChEMBL document CHEMBL1125249, “Structure-affinity relationships of 12-sulfonyl derivatives of 5,8,8a,9,10,11,12,12a,13,13a-decahydro-6H-isoquino[2,1-g][1 ,6] naphthyridines at alpha-adrenoceptors” (J Med Chem, 1991).
